Results: PubChem BioAssay AID588479 (NMMLSC, 2011)
Inconclusive results are not listed. Activity calls are given as the source filed them.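 Rule for the calls: active = eight-GTPase mean potency score over 50, needing half-effect dose up to 10 µM and response span 30% or more; inconclusive = no clear call, values can overlap the other calls; inactive = the rest.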

How the values were obtained:
Assay in all cases: inhibitors of GTP binding to eight small GTPases, SAR follow-up, biochemical, round 1 SAR, Mg buffer, multiplex flow cytometry (AID 588479)
Cdc42ACT = settings: multiplex GST-GTPase beads, Bodipy-GTP binding, constitutively active; for response, lower = inhibition: at 100 µM (top of the series)
Method in brief: (§1)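 Control set – DMSO wells as high control, 0.5 mM unlabeled GTP as low control · Assay system – GST-GTPase bead multiplex, wild-type and constitutively active forms · Measured by – flow cytometry, green median fluorescence per bead · Evaluation – normalized response, EC50 by four-parameter fit · Times – binding incubation 40–45 min, 4 °C · Reagent – Bodipy-FL-GTP at 100 nM final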

Cdc42WT = settings: multiplex GST-GTPase beads, Bodipy-GTP binding, wild type; for response, lower = inhibition: at 100 µM (top of the series)
Method in brief: as §1

RacACT = settings: multiplex GST-GTPase beads, Bodipy-GTP binding, constitutively active; for response, lower = inhibition: at 100 µM (top of the series)
Method in brief: as §1

RacWT = settings: multiplex GST-GTPase beads, Bodipy-GTP binding, wild type; for response, lower = inhibition: at 100 µM (top of the series)
Method in brief: as §1

RasACT = settings: multiplex GST-GTPase beads, Bodipy-GTP binding, constitutively active
Method in brief: as §1

RhoWT = settings: multiplex GST-GTPase beads, Bodipy-GTP binding, wild type; for response, lower = inhibition: at 100 µM (top of the series)
Method in brief: as §1

SMILES	response, lower = inhibition (Cdc42ACT)	response, lower = inhibition (Cdc42WT)	response, lower = inhibition (RacACT)	response, lower = inhibition (RacWT)	EC50 (RasACT) [nM]	response, lower = inhibition (RhoWT)	EC50 (Cdc42WT) [nM]	EC50 (RacACT) [nM]	EC50 (RhoWT) [nM]	EC50 (Cdc42ACT) [nM]	EC50 (RacWT) [nM]
CC1(C)Cc2c(sc(NC(=S)Nc3ccccc3)c2C(=O)O)CO1	inactive	inactive	inactive	inactive	1780	inactive	–	–	–	–	–
CCOC(=O)c1c(N)sc2ccccc12	inactive	inactive	inactive	inactive	–	inactive	–	–	–	–	–
CC1(C)Cc2c(sc(NC(=S)NC(=O)c3ccccc3Br)c2C(=O)O)CO1	inactive	–	–	inactive	–	–	69	71	70	–	–
COc1cccc(C(=O)NC(=S)Nc2sc3c(c2C(=O)O)CC(C)(C)OC3)c1	–	–	–	–	–	–	118	122	111	122	141
CCOC(=O)c1c(NC(=O)Nc2ccc(C)cc2)sc2c1CCN(C)C2	inactive	–	–	–	–	–	–	–	–	–	–
CC1(C)Cc2c(sc(NC(=S)NC(=O)c3ccccc3F)c2C(=O)O)CO1	–	–	–	–	–	–	64	59	65	60	58
CC1(C)CCc2sc(NC(=S)NC(=O)c3ccccc3)c(C(=O)O)c2C1	–	–	–	–	–	–	99	109	81	106	89
CC1(C)Cc2c(sc(NC(=S)NC(=O)c3cccc(Br)c3)c2C(=O)O)CO1	inactive	inactive	inactive	inactive	–	inactive	–	–	–	–	–

More lines, now with the values ahead:

response, lower = inhibition (Cdc42ACT)	response, lower = inhibition (Cdc42WT)	response, lower = inhibition (RacACT)	response, lower = inhibition (RacWT)	EC50 (RasACT) [nM]	response, lower = inhibition (RhoWT)	EC50 (Cdc42WT) [nM]	EC50 (RacACT) [nM]	EC50 (RhoWT) [nM]	EC50 (Cdc42ACT) [nM]	EC50 (RacWT) [nM]	SMILES
inactive	–	–	–	–	–	–	–	–	–	–	CCOC(=O)c1c(NC(=O)Nc2ccc(F)cc2)sc2c1CCN(C)C2
inactive	inactive	inactive	inactive	–	inactive	–	–	–	–	–	CC1(C)Cc2c(sc(NC(=O)Cc3ccccc3)c2C(=O)O)CO1
inactive	inactive	inactive	inactive	–	inactive	–	–	–	–	–	Cc1ccc(NC(=O)Nc2sc3c(c2C(=O)O)CCN(C)C3)cc1
–	–	–	–	–	–	127	142	139	143	133	COc1ccc(C(=O)NC(=S)Nc2sc3c(c2C(=O)O)CC(C)(C)OC3)cc1
–	–	–	–	–	–	154	204	280	170	214	CC1(C)Cc2c(sc(NC(=S)NC(=O)c3ccc(Br)cc3)c2C(=O)O)CO1
–	–	–	–	–	–	493	466	499	465	471	CC1(C)Cc2c(sc(NC(=S)NC(=O)c3cccc(F)c3)c2C(=O)O)CO1
inactive	–	–	–	–	–	–	–	–	–	–	COC(=O)c1c(N)sc2c1CC(C)(C)OC2
